Compound activity deposited in PubChem by Broad Institute.
T cruzi intra: inhibitors of intracellular Trypanosoma cruzi, primary screen, cell-based, plate reader, single point, set 2 | intracellular Trypanosoma cruzi in host cells | activity score (inhibition), % at 5.01 µM | 22,000 tested, 4.9% active | AID 651903, 2012; in the data active means activity score above about 55%;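 further: parasites and compound incubated about four days before reading; 0% = median of neutral control wells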
A1 apoptosis 2: A1 inhibitors via caspase activation, primary screen, cell-based, luminescence, HTS, two replicates; MEF A1-2A-BIM cells, caspase-Glo luminescence, 3 h; percent of clofoctol response, DMSO zero; caspase activation, % (test concentration not listed); 24,000 tested, under 10 active; AID 2465, 2010; in the data active means caspase activation above about 5.9%
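Material: A1-2A-BIM-expressing MEF cells. Buffer or medium: RPMI-1640 plus 10% FBS. Incubation: cells settled overnight, compound exposure 3 h at 37 °C, 5% CO2. Signal: Caspase-Glo 3/7 luminescence, 1 h at room temperature.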
INS-1E ATP HTS: protection of INS-1E cells from cytokine death, primary screen, ATP luminescence, single point; protection from cytokine-induced ATP loss, % at 10 µM; 20,000 tested, 0.1% active; INS-1E cytokine-induced death, 48 h; normalised: neutral wells 0, positive control 100;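 active means mean replicate protection from cytokine-induced ATP loss at least 50% and at least 75% of replicates each reaching 50%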
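Assay system: INS-1E rat insulinoma cells. Amount: 8000 cells per well. Medium: phenol-red-free RPMI with 5% fetal bovine serum. Reagent: IL-1β, TNF-α and IFN-γ cytokine mix. Doses: one compound concentration, pin transfer. Schedule: 48 h co-treatment, 10 min post-lysis read. Detection: CellTiter-Glo luminescence measuring cellular ATP.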
* = called active by the depositor; ? = inconclusive; · = no result shown. Many of the other results were omitted from the sample, so hits are more common in it than they were.

SMILES | T cruzi intra | A1 apoptosis 2 | INS-1E ATP HTS
COc1ccc(O)c(/C=N/NC(=O)c2ccccn2)c1 | 0 | · | -8
COC(=O)CCCCCCC(=O)N/N=C/C[C@H](O)[C@H](O)[C@@H](C)O | -14 | · | 12
COc1ccc(S(=O)(=O)Nc2ccc3c(c2)CC(=O)N([C@@H](C)CO)C[C@@H](C)[C@H](CN(C)Cc2ccccc2)O3)cc1 | · | -1 | ·
Cc1ccc(S(=O)(=O)Nc2ccc3c(c2)C(=O)N([C@H](C)CO)C[C@H](C)[C@@H](CN(C)C(=O)Nc2ccc(C(F)(F)F)cc2)OCCCC[C@@H](C)O3)cc1 | 75* | 0 | -16
C[C@@H]1CN([C@H](C)CO)C(=O)Cc2cc(NC(=O)Cc3ccccc3)ccc2O[C@H]1CN(C)Cc1ccc(C(F)(F)F)cc1 | 70* | -2 | -5
C[C@H]1CN([C@@H](C)CO)C(=O)Cc2cc(NC(=O)Cc3cn(C)c4ccccc34)ccc2O[C@@H]1CN(C)Cc1ccc(Cl)c(Cl)c1 | · | 0 | ·
C[C@H](CO)N1C[C@H](C)[C@@H](CN(C)C(=O)Nc2ccc(C(F)(F)F)cc2)Oc2c(NC(=O)c3nc4ccccc4s3)cccc2C1=O | 58* | -1 | -11
Cc1ccc(S(=O)(=O)Nc2ccc3c(c2)CC(=O)N([C@H](C)CO)C[C@@H](C)[C@H](CN(C)Cc2ccc(-c4ccccc4)cc2)O3)cc1 | 54 | 1 | -16
C[C@H]1CN([C@@H](C)CO)C(=O)Cc2cc(NC(=O)Nc3ccc(C(F)(F)F)cc3)ccc2O[C@H]1CN(C)S(=O)(=O)c1ccc(F)cc1 | 31 | -2 | -13
O=C(NO)c1ccc(C(=O)N/N=C/c2ccc(B(O)O)cc2)cc1 | · | 0 | ·
COc1cc(/C=N/NC(=O)c2ccccc2O)c(Br)cc1O | 2 | -6 | -73
COc1ccc(S(=O)(=O)N(C)C[C@@H]2Oc3c(NC(=O)Nc4ccc(C(F)(F)F)cc4)cccc3C(=O)N([C@@H](C)CO)C[C@H]2C)cc1 | 2 | -2 | -7
C[C@H]1CCCCO[C@H](CN(C)C(=O)Nc2ccccc2)[C@@H](C)CN([C@@H](C)CO)C(=O)c2cc(NC(=O)Nc3ccc(C(F)(F)F)cc3)ccc2O1 | · | 1 | ·
COC(=O)CCCCCCC(=O)N/N=C/c1cc(O)ccc1Br | 23 | -1 | 33
C[C@@H]1CN([C@@H](C)CO)C(=O)c2cc(NC(=O)Nc3cccc4ccccc34)ccc2O[C@@H]1CN(C)Cc1ccc(C(F)(F)F)cc1 | 59* | · | ·
COC(=O)CCCCCCC(=O)N/N=C/[C@@H](O)[C@H](O)[C@H](O)CO | -19 | · | 5
C=C(C)[C@@H]1CC=C(/C=N/NC(=O)c2cccc(C(=O)NO)c2)CC1 | -4 | -10 | -7
C[C@H](CO)N1C[C@H](C)[C@H](CN(C)Cc2ccc(C(F)(F)F)cc2)Oc2ccc(NC(=O)Nc3ccc(C(F)(F)F)cc3)cc2CC1=O | 72* | 6.6* | -69
C[C@H]1CN([C@@H](C)CO)C(=O)Cc2cc(NS(=O)(=O)c3ccc(F)cc3)ccc2O[C@@H]1CN(C)Cc1ccc(Cl)c(Cl)c1 | ? | · | -24
C[C@@H]1CN([C@H](C)CO)C(=O)c2cccc(NC(=O)NC3CCCCC3)c2O[C@@H]1CN(C)Cc1ccc(C(F)(F)F)cc1 | 23 | · | -27
C[C@H](CO)N1C[C@H](C)[C@@H](CN(C)Cc2ccc(Cl)c(Cl)c2)Oc2c(NC(=O)Nc3ccc(C(F)(F)F)cc3)cccc2C1=O | 82* | -1 | -40
O=C(CCCCCCC(=O)N/N=C/c1cccnc1Br)NO | · | 1 | ·
C[C@@H]1CN([C@H](C)CO)C(=O)c2cccc(NC(=O)c3ccc(-c4nccs4)cc3)c2O[C@@H]1CN(C)Cc1ccc(Oc2ccccc2)cc1 | 42 | · | -52
COc1ccc(NC(=O)Nc2ccc3c(c2)CC(=O)N([C@H](C)CO)C[C@@H](C)[C@@H](CN(C)Cc2ccc(-c4ccccc4)cc2)O3)cc1 | 72* | · | -10
O=C(CCCCCCC(=O)N/N=C/c1nccs1)NO | · | 0 | ·
SMILES | T cruzi intra | A1 apoptosis 2 | INS-1E ATP HTS
C[C@@H]1CCCCO[C@@H](CN(C)Cc2ccc(C(=O)Nc3ccccc3N)cc2)[C@@H](C)CN([C@H](C)CO)C(=O)c2cc(NS(=O)(=O)c3ccc(Cl)cc3)ccc2O1 | 78* | -1 | -5
CN(C)c1ccc(/C=N/NC(=O)CCCCC(=O)NO)cc1 | 11 | 0 | 33
C[C@@H]1CN([C@@H](C)CO)C(=O)c2cccc(NC(=O)c3ccncc3)c2O[C@H]1CN(C)Cc1ccc(C(F)(F)F)cc1 | 77* | 0 | 4
C[C@H](CO)N1C[C@H](C)[C@H](CN(C)S(=O)(=O)c2ccccc2)Oc2ncc(C#Cc3cccc(F)c3)cc2C1=O | 47 | 0 | ·
COc1ccc(NC(=O)Nc2cccc3c2O[C@H](CN(C)Cc2ccc(C(F)(F)F)cc2)[C@@H](C)CN([C@H](C)CO)C3=O)cc1 | -3 | · | -13
O=C(N/N=C/c1cc(O)ccc1[N+](=O)[O-])c1ccccc1O | 2 | -4 | -38
C[C@@H]1CN([C@H](C)CO)C(=O)c2cccc(NC(=O)CCCCCC(=O)Nc3ccccc3N)c2O[C@H]1CN(C)CC1CC1 | 59* | · | 11
CCO/N=[N+](\[O-])N1CCCC1 | · | 1 | ·
C[C@@H]1CN([C@H](C)CO)C(=O)c2cc(NC(=O)Nc3ccc(C(F)(F)F)cc3)ccc2O[C@@H]1CN(C)CC1CCCCC1 | 48 | · | -7
C[C@@H]1CN([C@@H](C)CO)C(=O)c2cc(NS(=O)(=O)c3cccs3)ccc2O[C@H]1CN(C)S(=O)(=O)c1ccc(F)cc1 | 62* | 1 | 5
C[C@H](CO)N1C[C@H](C)[C@H](CN(C)Cc2ccncc2)Oc2ncc(-c3cccc(C(F)(F)F)c3)cc2C1=O | 46 | 0 | ·
N#Cc1ccc(/C=N/NC(=O)CCCCC(=O)NO)cc1 | 5 | 0 | -4
O=C(NO)c1cccc(C(=O)N/N=C/c2ccc3c(c2)OCCO3)c1 | -14 | · | 0
C[C@H]1CN([C@@H](C)CO)C(=O)Cc2cc(NS(=O)(=O)c3ccc(F)cc3)ccc2O[C@@H]1CN(C)S(=O)(=O)c1ccc(Cl)cc1 | 3 | 1 | 8
